Laboratory results published in ChEMBL document CHEMBL4706642, “Discovery of a Potent Dual Inhibitor of Acetylcholinesterase and Butyrylcholinesterase with Antioxidant Activity that Alleviates Alzheimer-like Pathology in Old APP/PS1 Mice” (J Med Chem, 2021).
Calls of active or inactive are those of the source.

Tests used:
[1] = tested on: Mus musculus; experiment: Antialzheimer activity in 6 months young APP/PS1 double mutant-transgenic mouse model assessed as time interval between two EPSPs in CA3 region of hippocampus at 2 mg/kg, ip administered thrice a week for 4 weeks at 10 ms stimulus interval by fluorescence microscopy based electrophysiology method (reference value: 3.18 +/- 0.8 ms); format: functional
Outline: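 Paired-pulse facilitation in hippocampal slices from male APP/PS1 mice dosed i.p. with 2 mg/kg in saline (or vehicle), three times per week for 4 weeks. Two EPSPs were evoked at intervals of 10–200 ms, and the index is the R2/R1 fEPSP slope ratio. Mean ± SEM of 9 slices from 3 mice per group; two-way ANOVA with Bonferroni post hoc.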

[2] = Antioxidant activity assessed as DPPH radical scavenging activity incubated for 30 mins under dark condition by UV-Vis spectrophotometric analysis; format: functional
[3] = tested on: Mus musculus; experiment: Memory enhancement effect in 11 months old APP/PS1 double mutant-transgenic mouse model assessed as number of trials required to reach criterion at 2 mg/kg, ip administered thrice a week for 4 weeks measured on trail day 1 by memory flexibility text; format: functional
Outline: (§1)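 Memory flexibility test in male APP/PS1 mice treated i.p. with 2 mg/kg in saline (or vehicle), three times weekly for 4 weeks. The number of trials to reach criterion was counted on each testing day over 4 days. Mean ± SEM, n = 7 per group; one-way ANOVA with Bonferroni post hoc.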

[4] = tested on: Mus musculus; experiment: Cognitive enhancing effect in 6 months young APP/PS1 double mutant-transgenic mouse model assessed as increase in preference index for object at 2 mg/kg, ip administered thrice a week for 4 weeks by novel object recognition test; format: functional, organism-based
Outline: (§2)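 Male APP/PS1 mice received 2 mg/kg i.p. in saline (or vehicle), three times per week for 4 weeks. Preference index = time exploring the relocated or novel object divided by total time exploring both objects. Mean ± SEM, n = 7 per group; one-way ANOVA with Bonferroni post hoc.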

[5] = Selectivity index, ratio of IC50 for human serum BChE using butyrylthiocholineiodide as substrate to IC50 for recombinant human AChE using acetylthiocholine iodide as substrate
Outline: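 Ellman spectrophotometric assay in 0.1 M phosphate buffer, pH 8.0, with 340 μM DTNB. Enzyme was 0.02 U/mL human recombinant AChE or human serum BChE. […] Then 550 μM ATCh or BTCh was added, and A412 was followed for 210 s. Non-enzymatic hydrolysis was corrected. IC50 came from a % inhibition vs log[I] regression. Selectivity = IC50 hBChE/IC50 hAChE. Mean ± SEM of ≥2 experiments, each in duplicate/triplicate.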

[6] = tested on: Mus musculus; experiment: Memory enhancement effect in 11 months old APP/PS1 double mutant-transgenic mouse model assessed as number of trials required to reach criterion at 2 mg/kg, ip administered thrice a week for 4 weeks measured after 4 days by memory flexibility text; format: functional; outline: as §1
[7] = tested on: Mus musculus; experiment: Cognitive enhancing effect in 6 months young APP/PS1 double mutant-transgenic mouse model assessed as effect on time spent on moving along the field at 2 mg/kg, ip administered thrice a week for 4 weeks by LOF test; format: functional, organism-based
Outline: (§3)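 Open-field locomotor test in male APP/PS1 mice after 2 mg/kg i.p. in saline (or vehicle), three times per week for 4 weeks. Read-outs were time spent moving and number of crossings of the central area of a transparent cage. Mean ± SEM, n = 7 per group; one-way ANOVA with Bonferroni post hoc.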

[8] = Drug distribution in wild type C57BL6 mouse kidney at 2 mg/kg, ip thrice a week for 2 weeks observed after 4 hrs post last dose by HPLC/MS/MS analysis; format: ADME, organism-based; conditions: in vivo, 336 h
[9] = biological target: Beta-secretase 1 (Homo sapiens) (UniProt P56817); experiment: Inhibition of recombinant human BACE-1 at 1 uM using methoxycoumarin-Ser-Glu-Val-Asn-Leu-Asp-Ala-Glu-Phe-Lys-dinitrophenyl as substrate preincubated for 1 hr followed by substrate addition and measured after 15 mins by fluorescence based assay relative to control; conditions: time 75.0 min
Beta-secretase 1 (Homo sapiens), sequence (P56817 whole entry): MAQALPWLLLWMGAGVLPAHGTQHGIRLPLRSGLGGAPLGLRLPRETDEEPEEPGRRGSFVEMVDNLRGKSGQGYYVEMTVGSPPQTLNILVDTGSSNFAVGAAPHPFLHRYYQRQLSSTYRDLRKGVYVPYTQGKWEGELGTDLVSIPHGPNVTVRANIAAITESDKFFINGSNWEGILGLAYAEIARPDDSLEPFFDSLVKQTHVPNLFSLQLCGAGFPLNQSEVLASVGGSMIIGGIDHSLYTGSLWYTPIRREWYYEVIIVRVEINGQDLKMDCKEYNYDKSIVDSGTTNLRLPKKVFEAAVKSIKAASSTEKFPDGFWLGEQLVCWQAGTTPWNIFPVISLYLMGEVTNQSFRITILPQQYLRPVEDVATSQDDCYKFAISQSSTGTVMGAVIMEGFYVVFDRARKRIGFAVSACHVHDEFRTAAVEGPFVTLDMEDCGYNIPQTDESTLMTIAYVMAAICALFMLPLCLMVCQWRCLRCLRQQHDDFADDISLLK

[10] = tested on: Mus musculus; experiment: Cognitive enhancing effect in 11 months old APP/PS1 double mutant-transgenic mouse model assessed as effect on number of times animal crossing central area in transparent cage at 2 mg/kg, ip administered thrice a week for 4 weeks by LOF test; format: functional, organism-based; outline: as §3
[11] = tested on: Mus musculus; experiment: Cognitive enhancing effect in 11 months old APP/PS1 double mutant-transgenic mouse model assessed as effect on time spent on moving along the field at 2 mg/kg, ip administered thrice a week for 4 weeks by LOF test; format: functional, organism-based; outline: as §3
[12] = tested on: Mus musculus; experiment: (§4) Antialzheimer activity in 11 months old APP/PS1 double mutant-transgenic mouse model assessed as postsynaptic potential in CA3 region of hippocampus at 2 mg/kg, ip administered thrice a week for 4 weeks followed by stimulation with 1 to 10 uA EPSP by fluorescence microscopy based electrophysiology method (reference value: 0.293 +/- 0.105 mV/ms); format: functional
Outline: (§5)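 Hippocampal slices from male APP/PS1 mice given 2 mg/kg i.p. in saline (or saline alone), three times per week for 4 weeks. Input–output curves were built from evoked fEPSP slopes and fiber volley amplitudes, with values taken at the maximum current intensity. Mean ± SEM of 9 slices from 3 mice per group; two-way ANOVA with Bonferroni post hoc.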

[13] = tested on: Mus musculus; experiment: as §4, with “6” for “11”, “young” for “old”, “fiber volley amplitude” for “postsynaptic potential”, “0.719” for “0.293”, “0.175” for “0.105”; format: functional; outline: as §5
[14] = tested on: Mus musculus; experiment: Neuroprotective activity in 11 months old APP/PS1 double mutant-transgenic mouse model assessed as decrease in 4-hydroxy-2-nonenal levels in hippocampus at 2 mg/kg, ip administered thrice a week for 4 weeks by Hoechst staining based immunofluorescence analysis; format: functional, organism-based
Outline: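 Hippocampal 4-hydroxy-2-nonenal was assessed by immunofluorescence with Hoechst counterstain in male APP/PS1 mice given 2 mg/kg i.p. in saline (or vehicle), three times weekly for 4 weeks. Mean ± SEM, n = 4 mice per group; one-way ANOVA with Bonferroni post hoc.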

[15] = tested on: Mus musculus; experiment: as §4, with “6” for “11”, “young” for “old”, “0.269” for “0.293”, “0.072” for “0.105”; format: functional; outline: as §5
[16] = Drug distribution in wild type C57BL6 mouse liver at 2 mg/kg, ip thrice a week for 2 weeks observed after 4 hrs post last dose by HPLC/MS/MS analysis; format: ADME, organism-based; conditions: in vivo, 336 h
[17] = tested on: Mus musculus; experiment: Antiinflammatory activity in 6 months young APP/PS1 double mutant-transgenic mouse model assessed as reduction in GFAP level in hippocampus at 2 mg/kg, ip administered thrice a week for 4 weeks by Hoechst staining based immunofluorescence analysis; format: functional, organism-based
Outline: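 Hippocampal GFAP immunofluorescence with Hoechst nuclear counterstain in male APP/PS1 mice after 2 mg/kg i.p. in saline (or vehicle), three times per week for 4 weeks. Mean ± SEM, n = 4 mice per group; one-way ANOVA with Bonferroni post hoc.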

[18] = tested on: Mus musculus; experiment: Antialzheimer activity in 11 months old APP/PS1 double mutant-transgenic mouse model assessed as theta burst induced-long term potentiation in CA3 region of hippocampus at 2 mg/kg, ip administered thrice a week for 4 weeks by fluorescence microscopy based electrophysiology method (reference value: 83.9 +/- 21.1 %); format: functional
[19] = tested on: Mus musculus; experiment: Memory enhancement effect in 6 months young APP/PS1 double mutant-transgenic mouse model at 2 mg/kg, ip administered thrice a week for 4 weeks by memory flexibility text; format: functional, organism-based; outline: as §1
[20] = tested on: Mus musculus; experiment: Cognitive enhancing effect in 6 months young APP/PS1 double mutant-transgenic mouse model assessed as increase in preference index for object at 2 mg/kg, ip administered thrice a week for 4 weeks by novel object localization test; format: functional, organism-based; outline: as §2

SMILES: COc1cc(CNC(=O)Cc2cn(CCCCC3=CC4Cc5nc6cc(Cl)ccc6c(N)c5C(C3)C4)nn2)ccc1O (stereo not given)
- Time [1]: 1.93 ms
- IC50 [2]: 92 µM
- Activity [3]: 13
- Activity [4]: inactive
- Ratio IC50 [5]: 6.9
- Activity [6]: 7
- Activity [7]: inactive
- Drug uptake [8]: Active
- inhibition [9]: inactive
- Activity [10]: inactive
- Activity [11]: inactive
- Activity [12]: 0.652 mV/ms
- Activity [13]: 0.738 mV/ms
- Activity [14]: Active
- Activity [15]: 0.296 mV/ms
- Drug uptake [16]: Active
- Activity [17]: inactive
- Activity [18]: 111%
- Activity [19]: inactive
- Activity [20]: inactive

SMILES: COc1cc(CNC(=O)CCCCCCNc2c3c(nc4cc(Cl)ccc24)CC2C=C(C)CC3C2)ccc1O (stereo not given)
- Time [1]: 3.44 ms
- IC50 [2]: 55.4 µM
- Activity [3]: 14
- Activity [4]: inactive
- Ratio IC50 [5]: 39.7
- Activity [6]: 13
- Activity [7]: inactive
- Drug uptake [8]: Active
- inhibition [9]: 7.4%
- Activity [10]: inactive
- Activity [11]: inactive
- Activity [12]: 0.545 mV/ms
- Activity [13]: 0.399 mV/ms
- Activity [14]: Active
- Activity [15]: 0.262 mV/ms
- Drug uptake [16]: Active
- Activity [17]: Active
- Activity [18]: 124.3%
- Activity [19]: inactive
- Activity [20]: inactive
